Results reported in PMC5548977 (ESMO Open, 2017).

What was measured:
[1] = Pharmacokinetics: total ruthenium in plasma by ICP-MS, cycle 1; format: in vivo, human
Method in brief: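 Cycle 1 plasma was taken on days 1, 2 and 8, pre-infusion and at 15 min, 30 min, 1, 2, 4, 6–8, 10–12 and 24 hours post-infusion, plus pre-dose day 8. Total ruthenium (free and bound) was measured by ICP-MS. Drug was reconstituted in normal saline and given intravenously over 30 min (<500 mL) or 60–90 min (>500 mL). Parameters were derived from concentration–time data and summarised descriptively.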

advanced solid tumours = assay: Anti-tumour activity, tumour response by CT; format: in vivo, human
Method in brief: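 Adult patients with refractory advanced solid tumours got intravenous infusions on days 1, 8 and 15 of 28-day cycles, at 20–780 mg/m2. CT response assessment was done at baseline and every two cycles per RECIST V.1.1. Disease control was defined as CR, PR or SD. Evaluable patients had at least one response assessment. Treatment continued until confirmed PD. Analysis was descriptive.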

[2] = tested on: metastatic osteosarcoma cells; settings: ex vivo lung metastases model; cited from earlier work
[3] = in vitro, combination with different classes of cancer drugs; ref 23 24; cited from earlier work
[4] = tested on: drug-resistant PDAC cells; settings: cited from earlier work
[5] = tested on: patients with advanced solid tumours; assay: Phase I dose-escalation study: adverse events, dose-limiting toxicities, MTD; format: in vivo, human
Method in brief: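 Dosing was intravenous on days 1, 8 and 15 every 28 days, with dose by BSA (actual weight) recalculated each cycle. Escalation started at 20 mg/m2 with one patient per level, doubling until ≥grade 2 toxicity, then 3+3, across nine cohorts up to 780 mg/m2, with an expansion cohort at MTD. Dexamethasone 10 mg IV plus IV 5-HT antagonist premedication was recommended. AEs/DLTs were graded by NCI CTCAE V.3.0 and followed 30 days post-treatment.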

GRP78 = settings: tumour cells; independent preclinical studies; cited from earlier work
[6] = ref 9 10, cited from earlier work
[7] = 10 patients with disease control
[8] = efficacy-evaluable population (n=38)

## [Cl][Ru-]([Cl])([Cl])[Cl].[Na+].c1ccc2[nH]ncc2c1.c1ccc2[nH]ncc2c1 [IT-139, sodium trans-(tetrachlorobis(1H-indazole)ruthenate(III))]
[1]; across dose levels, may not represent true terminal half-life
  mean half-life (t1/2): 113 h
[1]; across the dose range evaluated (20-780 mg/m^2)
  pharmacokinetic linearity: first-order linear pharmacokinetics
[1]; in vivo
  dose dependence of PK parameters: increased proportionally with dose
  mean total clearance (CLtotal): 164 mL/h
  percentage of the administered dose excreted in the urine (mean): 1.14%
Advanced solid tumours; 8 of 38 efficacy-evaluable patients
  patients with target lesion size reductions: 21%
Advanced solid tumours; [7]
  median duration of disease control: 9 weeks
  range of duration of disease control: 1–98 weeks
Advanced solid tumours; carcinoid patient continued on compassionate use protocol
  duration of SD from initiation of therapy until PD: 54 weeks
Advanced solid tumours; [8]
  number of patients with PR: 1
  number of patients with SD: 9
Advanced solid tumours; one PR and two SDs
  disease control in patients with carcinoid neuroendocrine tumours: three of five patients had disease control
Advanced solid tumours; weekly i.v. days 1, 8 and 15 of every 28-day cycle
  single-agent anti-tumour activity: modest anti-tumour activity
[2]
  tumour burden: decrease in tumour burden after treatment
[3]
  synergy in combination: marked synergy
[4]; PDAC model
  effect on GRP78 chemoresistance: inhibits GRP78 chemoresistance
[4]; in combination with gemcitabine, drug-resistant PDAC cells
  sensitivity to cytotoxic drugs: sensitivity to cytotoxic drugs was restored
[5]; 20 mg/m^2 (n=1)
  Any adverse event, patients: 1
  Maximum severity of adverse event Grade 1, patients: 1
  Related adverse event (related to study drug as assessed by the investigator), patients: 1
[5]; 40 mg/m^2 (n=1)
  Any adverse event, patients: 1
  Maximum severity of adverse event Grade 2, patients: 1
  Related adverse event (related to study drug as assessed by the investigator), patients: 1
[5]; 80 mg/m^2 (n=1)
  Any adverse event, patients: 1
  Maximum severity of adverse event Grade 1, patients: 1
  Related adverse event (related to study drug as assessed by the investigator), patients: 1
[5]; 160 mg/m^2 (n=1)
  Any adverse event, patients: 1
  Maximum severity of adverse event Grade 1, patients: 1
  Related adverse event (related to study drug as assessed by the investigator), patients: 1
[5]; 320 mg/m^2 (n=7)
  Any serious adverse event, patients: 4
  Discontinued treatment due to adverse event, patients: 1
  Maximum severity of adverse event Grade 1, patients: 1
  Maximum severity of adverse event Grade 2, patients: 3
  Maximum severity of adverse event Grade 3, patients: 3
  Maximum severity of adverse event ≥ Grade 3, patients: 3
  Related adverse event (related to study drug as assessed by the investigator), patients: 7
  Related serious adverse event, patients: 1
[5]; 420 mg/m^2 (n=5)
  Any adverse event, patients: 5
  Any serious adverse event, patients: 1
  Discontinued treatment due to adverse event, patients: 2
  Maximum severity of adverse event Grade 1, patients: 1
  Maximum severity of adverse event Grade 2, patients: 2
  Maximum severity of adverse event Grade 3, patients: 2
  Maximum severity of adverse event ≥ Grade 3, patients: 2
  Related adverse event (related to study drug as assessed by the investigator), patients: 4
[5]; 500 mg/m^2 (n=3)
  Any adverse event, patients: 3
  Maximum severity of adverse event Grade 1, patients: 1
  Maximum severity of adverse event Grade 2, patients: 2
  Related adverse event (related to study drug as assessed by the investigator), patients: 2
[5]; 625 mg/m^2 (n=18)
  Any serious adverse event, patients: 6
  Discontinued treatment due to adverse event, patients: 2
  Maximum severity of adverse event Grade 1, patients: 4
  Maximum severity of adverse event Grade 2, patients: 4
  Maximum severity of adverse event Grade 3, patients: 9
  Maximum severity of adverse event Grade 5, patients: 1
  Maximum severity of adverse event ≥ Grade 3, patients: 10
  Related serious adverse event, patients: 1
[5]; 780 mg/m^2
  duration of QTc prolongation after infusion: up to 10 hours
[5]; 780 mg/m^2 (n=9)
  Any adverse event, patients: 9
  Any serious adverse event, patients: 4
  Maximum severity of adverse event Grade 1, patients: 1
  Maximum severity of adverse event Grade 2, patients: 4
  Maximum severity of adverse event Grade 3, patients: 3
  Maximum severity of adverse event Grade 5, patients: 1
  Maximum severity of adverse event ≥ Grade 3, patients: 4
  Related adverse event (related to study drug as assessed by the investigator), patients: 9
  Related serious adverse event, patients: 2
[5]; 20 to 780 mg/m^2
  overall tolerability: well tolerated
[5]; across dose levels
  cumulative toxicity: no evidence of cumulative toxicity
[5]; all dose levels
  drug-related renal toxicity: no evidence of drug-related renal toxicity
[5]; i.v. infusion days 1, 8 and 15 every 28 days
  MTD (maximum-tolerated dose): 625 mg/m^2
[5]; in vivo
  effect on platelets or white blood cells: no effect on platelets or white blood cells
[5]; n=46, all dose levels
  patients with an AE that led to treatment discontinuation: 11%
[5]; no control group, chance effect not excluded
  PR prolongation: evidence for PR prolongation
[5]; over time, all dose levels
  Creatine clearance: stable over time and across all dose levels
[5]; three patients (four blood draws), without any clinical correlates
  serum discolouration at blood draw: discoloured serum, green in colour
[5]; total patients (n=46)
  Any serious adverse event, patients: 15
  Discontinued treatment due to adverse event, patients: 5
  Maximum severity of adverse event Grade 1, patients: 11
  Maximum severity of adverse event Grade 5, patients: 2
  Maximum severity of adverse event ≥ Grade 3, patients: 19
  Related serious adverse event, patients: 4
GRP78
  effect on stress induction of GRP78: suppressing the stress induction of GRP78 in tumour cells

## imidazolium-(trans-DMSO-imidazole-tetrachlororuthenate) [NAMI-A]
[6]; monotherapy, clinic trials
  tolerability: moderately tolerated
[6]; phase I/II combination study with gemcitabine
  activity in combination: less activity in combination than with gemcitabine therapy alone
